Assay results published in ChEMBL document CHEMBL1157729, “Structure-activity relationship and mechanism of action studies of manzamine analogues for the control of neuroinflammation and cerebral infections” (J Med Chem, 2010).
≈ marks a conversion by molar mass, not a printed value.

Tests used:
Plasmodium berghei [1] = assay: Antiplasmodial activity in Plasmodium berghei NK65 infected in Swiss Webster mice (Mus musculus) assessed as survivability at 1.1 mg/kg, perorally administered 1 day after infection for 3 days measured after 28 days post infection; format: functional; settings: route oral
Method in brief: (§1)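 Male Swiss Webster mice (18-20 g), at least 5 per group, inoculated i.p. with 2×10^7 P. berghei NK-65-parasitized red cells from a donor mouse. Oral dosing (100 μl, in SSV or 0.01 M HCl dilutions) from day one post-infection on a 3-day schedule (modified Peters test). Giemsa-stained tail-blood smears read from day 5 to day 28. Cure means no parasitemia through day 28.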

[2] = Selectivity index, ratio of IC50 for african green monkey (Cercopithecus aethiops) Vero cells to IC50 for chloroquine-sensitive Plasmodium falciparum; format: toxicity, cell-based
[3] = system: Mycobacterium tuberculosis; assay: Antimycobacterial activity against Mycobacterium tuberculosis; format: functional
[4] = Antineuroinflammatory activity in LPS-stimulated rat neonatal microglia assessed as inhibition of PMA-induced TXB2 production preincubated 15 mins prior to PMA challenge measured after 70 mins; format: functional, cell-based
Plasmodium berghei [5] = assay: Antiplasmodial activity against Plasmodium berghei NK65 infected in Swiss Webster mice (Mus musculus) assessed as inhibition of parasitaemia at 1.1 mg/kg, perorally administered 1 day after infection for 3 days measured after 5 days post infection; format: functional; settings: route oral
Method in brief: (§2)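 Male Swiss Webster mice (18-20 g, ≥5/group) inoculated i.p. with 2×10^7 P. berghei NK-65 parasitized RBC; oral dosing (100 μl, SSV or dilute HCl vehicle) once daily for 3 days from day 1; Giemsa-stained tail blood smears days 5–28; inhibition is % decrease versus untreated controls on day 5.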

Plasmodium berghei [6] = assay: Antiplasmodial activity against Plasmodium berghei NK65 infected in Swiss Webster mice (Mus musculus) assessed as average parasitaemia at 1.1 mg/kg, perorally administered 1 day after infection for 3 days measured after 7 days post infection; format: functional; settings: route oral
Plasmodium berghei [7] = assay: Antiplasmodial activity against Plasmodium berghei NK65 infected in Swiss Webster mice (Mus musculus) assessed as average parasitaemia at 10 mg/kg, perorally administered 1 day after infection for 3 days measured after 7 days post infection; format: functional; settings: route oral
Plasmodium berghei [8] = assay: Antiplasmodial activity against Plasmodium berghei NK65 infected in Swiss Webster mice (Mus musculus) assessed as average parasitaemia at 3.3 mg/kg, perorally administered 1 day after infection for 3 days measured after 10 days post infection; format: functional; settings: route oral
Plasmodium berghei [9] = assay: Antiplasmodial activity against Plasmodium berghei NK65 infected in Swiss Webster mice (Mus musculus) assessed as parasitaemia cure at 10 mg/kg, perorally administered 1 day after infection for 3 days measured after 28 days post infection; format: functional; settings: route oral; method in brief: as §1
Plasmodium berghei [10] = assay: Antiplasmodial activity against Plasmodium berghei NK65 infected in Swiss Webster mice (Mus musculus) assessed as parasitaemia cure at 5 mg/kg, perorally administered 1 day after infection for 3 days measured after 28 days post infection; format: functional; settings: route oral
Plasmodium berghei [11] = assay: Antiplasmodial activity against Plasmodium berghei NK65 infected in Swiss Webster mice (Mus musculus) assessed as average parasitaemia at 5 mg/kg, perorally administered 1 day after infection for 3 days measured after 10 days post infection; format: functional; settings: route oral
Plasmodium berghei [12] = assay: Antiplasmodial activity against Plasmodium berghei NK65 infected in Swiss Webster mice (Mus musculus) assessed as average parasitaemia at 5 mg/kg, perorally administered 1 day after infection for 3 days measured after 14 days post infection; format: functional; settings: route oral
Plasmodium berghei [13] = assay: Antiplasmodial activity against Plasmodium berghei NK65 infected in Swiss Webster mice (Mus musculus) assessed as average parasitaemia at 1.1 mg/kg, perorally administered 1 day after infection for 3 days measured after 21 days post infection; format: functional; settings: route oral
Plasmodium berghei [14] = assay: Antiplasmodial activity against Plasmodium berghei NK65 infected in Swiss Webster mice (Mus musculus) assessed as average parasitaemia at 3.3 mg/kg, perorally administered 1 day after infection for 3 days measured after 28 days post infection; format: functional; settings: route oral; method in brief: as §2
Plasmodium berghei [15] = assay: Antiplasmodial activity against Plasmodium berghei NK65 infected in Swiss Webster mice (Mus musculus) assessed as average parasitaemia at 5 mg/kg, perorally administered 1 day after infection for 3 days measured after 28 days post infection; format: functional; settings: route oral
Plasmodium berghei [16] = assay: Antiplasmodial activity against Plasmodium berghei NK65 infected in Swiss Webster mice (Mus musculus) at 1.1 mg/kg, po; format: functional
Method in brief: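 Male Swiss Webster mice (18-20 g), at least 5 per group, inoculated i.p. with 2×10^7 P. berghei NK-65 parasitized red cells from a donor mouse. Oral dosing (100 μl, in SSV or dilute HCl) from day one after infection, three-day modified Peters suppressive schedule. Giemsa-stained tail blood smears from day 5 through day 28. Inhibition is % parasitemia drop on day 5 versus untreated controls. Cure means no parasitemia through day 28.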

Plasmodium berghei [17] = assay: Antiplasmodial activity against Plasmodium berghei NK65 infected in Swiss Webster mice (Mus musculus) at 3.3 mg/kg, po; format: functional; method in brief: as §1
Plasmodium berghei [18] = assay: Antiplasmodial activity against Plasmodium berghei NK65 infected in Swiss Webster mice (Mus musculus) assessed as average parasitaemia at 100 mg/kg, perorally administered 1 day after infection measured after 7 days post infection; format: functional; settings: route oral
Plasmodium berghei [19] = assay: Antiplasmodial activity against Plasmodium berghei NK65 infected in Swiss Webster mice (Mus musculus) assessed as average parasitaemia at 200 mg/kg, perorally administered 1 day after infection measured after 21 days post infection; format: functional; settings: Plasmodium berghei, NK65, route oral
Method in brief: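 Male Swiss Webster mice (18-20 g), at least 5 per group, were inoculated ip with 2×10^7 P. berghei NK-65-parasitized red cells from a donor mouse and given a single oral dose (100 μl). Stock was made in SSV or 0.1 M HCl and diluted in SSV or 0.01 M HCl. Parasitemia was read from Giemsa-stained tail blood smears from day 5 to day 28. Cure meant no parasitemia through day 28.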

Plasmodium yoelii = assay: Antiplasmodial activity against Plasmodium yoelii infected in perorally dosed mice (Mus musculus); format: functional; settings: po
Plasmodium berghei [20] = assay: Antiplasmodial activity against Plasmodium berghei infected in mice (Mus musculus) at 5 mg/kg, perorally administered 1 day post infection for 3 days; format: functional; settings: route oral
Mus musculus = assay: Toxicity in Plasmodium berghei NK65 infected Swiss Webster mice (Mus musculus) assessed as weight loss at 200 mg/kg, perorally; format: organism-based; parameters: dose 200 mg/kg, route oral; settings: in vivo, po
Method in brief: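 P. berghei NK-65 infection in male Swiss Webster mice (18-20 g; 2×10^7 parasitized erythrocytes i.p.; ≥5 per group). A single oral dose of 100 μl, diluted in SSV or 0.01 M HCl, then observation for toxicity signs and body weight. Parasitemia read from Giemsa-stained tail smears from day 5 through day 28. Mice free of parasitemia through day 28 counted as cured.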

HeLa [21] = assay: Cell cycle arrest in human HeLa cells assessed as increase in G0/G1 phase accumulation at 20 uM after 24 hrs by FACS analysis; format: functional
HeLa [22] = assay: Cell cycle arrest in human HeLa cells assessed as increase in S phase accumulation at 5 uM after 24 hrs by FACS analysis; format: functional
HeLa [23] = assay: Cell cycle arrest in human HeLa cells assessed as increase in G0/G1 phase accumulation at 3 uM after 24 hrs by FACS analysis; format: functional
HeLa [24] = assay: Cell cycle arrest in human HeLa cells assessed as decrease in G2/M phase accumulation at 5 uM after 24 hrs by FACS analysis; format: functional; parameters: scale not given: the % may be the effect or the level left
HeLa [25] = assay: Cell cycle arrest in human HeLa cells assessed as decrease in G2/M phase accumulation at 20 uM after 24 hrs by FACS analysis; format: functional; parameters: scale not given: the % may be the effect or the level left

For `O[C@]12C=C(c3nccc4c3[nH]c3ccccc34)[C@@H]3CCN(CCCC/C=C\CC1)C[C@@]31C[C@@H]3/C=C\CCCCN3[C@H]12` [MANZAMINE A], the inhibition in vivo at 1.1 mg/kg (Plasmodium berghei [1]) was 50%, the “Ratio IC50” value [2] was 44 and the MIC [3] was 1.56 µg/mL (≈ 2.84 µM). The IC50 [4] was < 100 nM, the inhibition in vivo at 1.1 mg/kg (Plasmodium berghei [5]) was 75% and the inhibition in vivo at 1.1 mg/kg (Plasmodium berghei [6]) was 5.5%. For the same molecule, the inhibition in vivo at 10 mg/kg (Plasmodium berghei [7]) was 0.2%, the inhibition in vivo at 3.3 mg/kg (Plasmodium berghei [8]) was 4.3% and the inhibition in vivo at 10 mg/kg (Plasmodium berghei [9]) was 75%. For the same molecule, the inhibition in vivo at 5 mg/kg (Plasmodium berghei [10]) was 0%, the inhibition in vivo at 5 mg/kg (Plasmodium berghei [11]) was 7.8% and the inhibition in vivo at 5 mg/kg (Plasmodium berghei [12]) was 13.5%. The inhibition in vivo at 1.1 mg/kg (Plasmodium berghei [13]) was 39.6%, the inhibition in vivo at 3.3 mg/kg (Plasmodium berghei [14]) was 53.9% and the inhibition in vivo at 5 mg/kg (Plasmodium berghei [15]) was 39.3%. For the same molecule, the inhibition in vivo at 1.1 mg/kg (Plasmodium berghei [16]) was 26.5%, the inhibition in vivo at 3.3 mg/kg (Plasmodium berghei [17]) was > 30% and the inhibition in vivo at 100 mg/kg (Plasmodium berghei [18]) was 0%. It also gave an inhibition in vivo at 200 mg/kg (Plasmodium berghei [19]) of 0%, an ED50 (Plasmodium yoelii) of 0.57 mg/kg and an ED90 (Plasmodium yoelii) of 1.7 mg/kg. The Activity (Plasmodium berghei [20]) was 24.3 days, the Activity (Mus musculus) was “Toxic” and the Activity (HeLa [21]) was 67.2%. It also gave an Activity (HeLa [22]) of 56.3%, an Activity (HeLa [23]) of 56.2% and an Activity (HeLa [24]) of 14.3%. The Activity (HeLa [25]) was 11.8%.
